Measurements from ChEMBL document CHEMBL4118066, “QSAR-driven design, synthesis and discovery of potent chalcone derivatives with antitubercular activity” (Eur J Med Chem, 2017).
≈ marks a conversion by molar mass, not a printed value.

Assays:
[1] = tested on: Mycobacterium tuberculosis; assay: Antitubercular activity against isoniazid-resistant Mycobacterium tuberculosis H37Rv ATCC 35822 after 7 days under normoxic condition by microplate Alamar blue assay; type: functional; conditions: H37Rv ATCC 35822, 168 h
Method in brief: (§1)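 Replicating, normoxic cultures in Middlebrook 7H12 medium, exposed to compound for 7 d at 37 °C. Resazurin plus Tween 80 then added for a further 24 h at 37 °C. Fluorescence read at ex/em 530/590 nm. MIC is the lowest concentration giving 90% lower fluorescence than controls.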

[2] = tested on: Mycobacterium tuberculosis; assay: Antitubercular activity against rifampin-resistant Mycobacterium tuberculosis H37Rv ATCC 35838 after 7 days under normoxic condition by microplate Alamar blue assay; type: functional; conditions: H37Rv ATCC 35838, 168 h; method in brief: as §1

Structure (SMILES)	MIC90 [1]	MIC90 [2]
O=C(/C=C/c1ccc([N+](=O)[O-])o1)c1ccc(Br)cc1	0.58 µM (≈ 0.187 µg/mL)	0.76 µM (≈ 0.245 µg/mL)
O=C(/C=C/c1ccc([N+](=O)[O-])o1)c1ccc(N2CCCCC2)cc1	< 0.03 µM	0.07 µM (≈ 0.0228 µg/mL)
O=C(/C=C/c1ccc([N+](=O)[O-])o1)c1ccc(N2CCOCC2)cc1	0.11 µM (≈ 0.0361 µg/mL)	0.55 µM (≈ 0.181 µg/mL)
COc1ccc(/C=C/C(=O)c2cccc(Br)c2)cc1	4.94 µM (≈ 1.57 µg/mL)	9.28 µM (≈ 2.94 µg/mL)
COc1ccc(/C=C/C(=O)c2cccc(I)c2)cc1	7.75 µM (≈ 2.82 µg/mL)	8.31 µM (≈ 3.03 µg/mL)
CC(C)(C)c1ccc(C(=O)/C=C/c2ccc([N+](=O)[O-])s2)cc1	0.15 µM (≈ 0.0473 µg/mL)	0.14 µM (≈ 0.0442 µg/mL)
Cc1cccc(C(=O)/C=C/c2ccc([N+](=O)[O-])o2)c1	1.93 µM (≈ 0.496 µg/mL)	3.78 µM (≈ 0.972 µg/mL)
O=C(/C=C/c1ccc([N+](=O)[O-])o1)c1ccc(-n2ccnc2)cc1	1.44 µM (≈ 0.445 µg/mL)	1.19 µM (≈ 0.368 µg/mL)
O=C(/C=C/c1ccc([N+](=O)[O-])o1)c1ccc(N2CCNCC2)cc1	0.19 µM (≈ 0.0622 µg/mL)	0.76 µM (≈ 0.249 µg/mL)
Cc1ccc(C(=O)/C=C/c2ccc([N+](=O)[O-])s2)cc1	0.96 µM (≈ 0.262 µg/mL)	1.21 µM (≈ 0.331 µg/mL)
O=C(/C=C/c1ccc([N+](=O)[O-])o1)c1ccc(C2CCCCC2)cc1	1.23 µM (≈ 0.4 µg/mL)	1.12 µM (≈ 0.364 µg/mL)
O=C(/C=C/c1ccc([N+](=O)[O-])o1)c1ccc(I)cc1	1.08 µM (≈ 0.399 µg/mL)	1.18 µM (≈ 0.436 µg/mL)
CC(C)(C)c1ccc(C(=O)/C=C/c2ccc([N+](=O)[O-])o2)cc1	0.22 µM (≈ 0.0659 µg/mL)	0.29 µM (≈ 0.0868 µg/mL)
Cc1ccccc1C(=O)/C=C/c1ccc([N+](=O)[O-])o1	1.07 µM (≈ 0.275 µg/mL)	1.08 µM (≈ 0.278 µg/mL)
CSc1ccc(C(=O)/C=C/c2ccc([N+](=O)[O-])s2)cc1	0.22 µM (≈ 0.0672 µg/mL)	0.14 µM (≈ 0.0428 µg/mL)
O=C(/C=C/c1ccc([N+](=O)[O-])o1)c1ccc(-c2ccccc2)cc1	0.29 µM (≈ 0.0926 µg/mL)	3.45 µM (≈ 1.1 µg/mL)
O=C(/C=C/c1ccc([N+](=O)[O-])s1)c1ccc(-n2ccnc2)cc1	0.3 µM (≈ 0.0976 µg/mL)	0.6 µM (≈ 0.195 µg/mL)
CCCCc1ccc(C(=O)/C=C/c2ccc([N+](=O)[O-])s2)cc1	0.31 µM (≈ 0.0978 µg/mL)	0.48 µM (≈ 0.151 µg/mL)
CCCCc1ccc(C(=O)/C=C/c2ccc([N+](=O)[O-])o2)cc1	2.23 µM (≈ 0.667 µg/mL)	4.7 µM (≈ 1.41 µg/mL)
O=C(/C=C/c1ccc(Cl)s1)c1ccc(-n2ccnc2)cc1	9.03 µM (≈ 2.84 µg/mL)	8.89 µM (≈ 2.8 µg/mL)
O=C(/C=C/c1ccc([N+](=O)[O-])o1)c1cccc(Br)c1	1.12 µM (≈ 0.361 µg/mL)	1.88 µM (≈ 0.606 µg/mL)
CSc1ccc(C(=O)/C=C/c2ccc([N+](=O)[O-])o2)cc1	0.8 µM (≈ 0.231 µg/mL)	0.24 µM (≈ 0.0694 µg/mL)
NNC(=O)c1ccncc1 [ISONIAZID]	> 5 µM	
CO[C@H]1/C=C/O[C@@]2(C)Oc3c(C)c(O)c4c(O)c(c(/C=N/N5CCN(C)CC5)c(O)c4c3C2=O)NC(=O)/C(C)=C\C=C\[C@H](C)[C@H](O)[C@@H](C)[C@@H](O)[C@@H](C)[C@H](OC(C)=O)[C@@H]1C [RIFAMPIN]		> 1 µM
